Assay outcomes from PubChem BioAssay.
Diaphorase act = counter-screen for diaphorase-based assays: diaphorase activators and chemical reducers | Diaphorase/resazurin coupled assay, resorufin fluorescence, 16 min; stronger effect = higher value; 1 = vehicle wells, 0 = NADH-free wells | activation factor at 20 µM | hit rate 0.005% among 190,000;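 active = diaphorase activity raised at least twofold by the compound at 20 µM; inactive = activation factor below 2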
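Assay system: bacterial diaphorase enzyme (C. kluyveri) / Input: enzyme 0.07 U/mL final / Medium: 50 mM HEPES pH 7.4 with 4.542 mM MgCl2, 0.005% Tween 20 / Doses: single compound dose of 20 µM, 1% DMSO final / Incubation: 16 min enzyme reaction, ambient temperature / Signal: fluorescence, excitation 544 nm and emission 590 nm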
CTSL1 counter = counter-screen for PFM18AAP inhibitors: inhibitors of F. hepatica cathepsin L1; hit rate 0.49% among 300,000; recombinant F. hepatica cathepsin L1, Z-Leu-Arg-MCA fluorescence; inhibition, % at 5.96 µM;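 active = inhibition above the mean of all tested compounds plus 3 SD, set per screening campaign, cut at about 17% in these data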;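 note: 0% = plate median of test compound wells and 100% = 1 µM Z-Phe-Ala-diazomethylketone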
Diaphorase inh = diaphorase inhibition or chemical oxidation counter-screen | diaphorase resazurin-to-resorufin fluorescence, NADH, 16 min; bacterial (C. kluyveri) enzyme, not human | inhibition, % at 20 µM | hit rate 0.69% among 190,000 | AID 1217;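 active = primary screen inhibition at 20 µM above a set limit, cut at about 50% in these data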;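 note: plate controls were DMSO with full reaction for no effect and wells lacking NADH for full effect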
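Test system: bacterial diaphorase enzyme (C. kluyveri); Quantity: 0.14 U/mL diaphorase, enzyme working solution; Times: reaction incubation of 16 min at room temperature; Measured by: fluorescence of resorufin formed from resazurin, Ex 544/Em 590 nm; Benchmarks: positive control minus NADH, DMSO neutral control.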
HKDC1 inh = HKDC1 (human) hexokinase inhibition; Q2TB90; recombinant HKDC1, G6PDH/diaphorase resazurin coupled fluorescence; inhibition, % at 20 µM; hit rate 0.16% among 340,000; AID 493160;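 active = inhibition above about 35% when tested at 20 µM, limit read from the data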;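 note: plate controls were DMSO wells with enzyme for no effect and DMSO wells lacking enzyme for full effect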
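Test system: HK5 enzyme. Quantity: 5 µg/mL HK5 final. Reagent: glucose and ATP substrates. Schedule: 90 min reaction incubation at room temperature, dark. Technique: resazurin-to-resorufin fluorescence via G6PDH and diaphorase coupling, 525/613 nm. Control set: DMSO wells with and without enzyme mix.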
ATG4B inhibitor = ATG4B (human) cysteine protease inhibition; ATG4B cleavage of LC3-PLA2, NBD-HPC fluorescence, 1 h; Q9Y4P1; inhibition, % at 8.33 µM; hit rate 0.51% among 340,000; in the data active = inhibition above about 40%
Target sequence (Q9Y4P1 whole entry, looked up): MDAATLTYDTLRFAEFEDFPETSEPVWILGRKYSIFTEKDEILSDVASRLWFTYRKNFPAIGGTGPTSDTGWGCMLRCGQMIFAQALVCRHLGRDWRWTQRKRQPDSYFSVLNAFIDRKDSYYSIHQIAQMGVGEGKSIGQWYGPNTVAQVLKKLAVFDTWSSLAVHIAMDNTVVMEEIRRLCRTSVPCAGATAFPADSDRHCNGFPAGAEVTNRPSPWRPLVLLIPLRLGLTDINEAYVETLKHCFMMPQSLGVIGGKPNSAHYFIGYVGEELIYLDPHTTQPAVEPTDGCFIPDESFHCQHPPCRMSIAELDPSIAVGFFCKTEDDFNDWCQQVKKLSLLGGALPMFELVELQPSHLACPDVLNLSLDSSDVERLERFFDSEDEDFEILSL
Starred values were filed as active, the others as inactive; x = not tested or not shown. Most compounds without a hit are left out; they make up all but 1.4% or so of the library.

SMILES	Diaphorase act	CTSL1 counter	Diaphorase inh	HKDC1 inh	ATG4B inhibitor
CC1(CCC(=O)N2CCCC(Nc3ccc(F)cc3)C2)CC1 (stereo not given)	x	-3	x	-1	16
O=C1NC(=O)C(c2ccccc2)N1 (stereo not given)	x	x	x	-8	-6
CNC(=S)Nc1cc(Cl)ccc1Oc1ccccc1	0.8	0	22	3	10
CCCCC/C=C\C/C=C\C/C=C\CCCCC(=O)O	x	34*	x	2	17
CCOC(=O)c1c(C)[nH]c(C)c1C(=O)COC(=O)CNC(=O)C1CCCCC1	1	54*	-2	-14	4
N#Cc1ccc(NC(=O)COC(=O)CNC(=O)C2CCCCC2)cc1	1	31*	-4	1	-4
CCc1nc(SCc2ccc(OCC(C)C)cc2)n[nH]1	x	-3	x	3	-1
Cc1c(C(=O)Nc2cc(F)ccc2F)sc2nc3n(c(=O)c12)CCCCC3	x	3	x	-2	1
NC(=S)N/N=C1/CCSc2ccc3ccccc3c21	0.8	25*	18	2	-20
O=C(COC(=O)c1ccc([N+](=O)[O-])s1)Nc1cccc(S(=O)(=O)NC2=NCCCCC2)c1	x	70*	x	1	-16
N#CC1=C(N)Oc2n[nH]c(-c3cccs3)c2C1c1ccsc1 (stereo not given)	0.4	1	60*	8	-13
Cc1cc(C(=O)N2CCN(c3cc(Cl)ccc3C)CC2)on1	x	0	x	-4	-15
Cc1ccc(C(=O)O)cc1-c1ccc(/C=C2\SC(=O)N(CC(=O)Nc3ccccc3)C2=O)o1	0.4	7	57*	12	38
COc1ccc(-c2ccc(C(=O)O)o2)c([N+](=O)[O-])c1	0.3	0	69*	-3	-6
CCc1ccc2c(c1)c(N=NC1=NC(=O)CS1)c(O)n2C	0.2	4	84*	7	1
COC(=O)CN(C#N)c1nc(OC)nc(N(C)C)n1	0.9	40*	11	-2	-2
CCC1=NN2C(=N)/C(=C\c3cccn3-c3ccc(C)cc3C)C(=O)N=C2S1	0.7	4	30	12	36
COC(=O)c1csc(S(=O)(=O)N2CCOCC2)c1OC	x	-2	x	-3	-6
N#C/C(=C\c1ccc(-c2ccc(C(=O)O)cc2)o1)c1nc2ccccc2[nH]1	0.4	x	65*	7	-20
COCc1c(C(=O)OCc2nc(N)nc(Nc3ccccc3C)n2)oc2ccccc12	0.8	17*	15	5	-1
COc1ccc(OCc2nnc(SCC(=O)Nc3nnc(C4CC4)s3)n2C)cc1	x	2	x	0	3
CCCN(CCC)CCNC(=O)C(NS(=O)(=O)c1ccc2c(c1)CCC(=O)N2)c1ccccc1 (stereo not given)	1.1	31*	-8	-10	-1
O=C(CCN1C(=O)/C(=C/c2ccc(Cl)cc2)SC1=S)Nc1cccc(C(=O)O)c1	x	8	x	15	4
Cc1cc(C)n2nc(C(=O)OCC(=O)NCc3ccc(F)cc3)nc2n1	x	x	x	-2	-4
COC(=O)CCCC1=CC2=C(c3ccccc3)C(=O)C(C)(OC(=O)C3CCCC3)C(=O)C2=CN1C1CC1 (stereo not given)	x	1	x	11	1
SMILES	Diaphorase act	CTSL1 counter	Diaphorase inh	HKDC1 inh	ATG4B inhibitor
O=C(O)CCCN1C(=O)/C(=C\C(Cl)=C\c2ccccc2)SC1=S	x	x	x	44*	17
O=C(CNC(=O)c1ccccc1F)N/N=C\C=C\c1ccccc1	x	6	x	-3	-3
O=C(NC1C(=O)NNC1c1ccccc1)c1ccccc1 (stereo not given)	0.8	-2	16	4	5
CC(=O)c1cccc(NC(=O)CN2CCc3cc4c(cc3C2)OCCCO4)c1	x	-5	x	-5	-31
S=c1[nH]ncn2c1cc1oc3ccccc3c12	0.5	4	51*	-3	-2
CN(C)CCN(Cc1cc2cc3c(cc2[nH]c1=O)OCCO3)C(=S)NCC1CCCO1 (stereo not given)	0.5	3	50*	-10	-7
C=CCN1C(=O)NC(c2ccc(OC)cc2)(C(F)(F)F)S/C1=C(\C#N)c1nnc(N2CCOCC2)n1-c1ccccc1 (stereo not given)	0.9	7	9	14	6
C=CCOC(=O)C1=C[C@H](c2ccc(Br)cc2)[C@@H](CCCO)[C@H](OCC)O1	0.4	6	55*	1	-12
Cc1ccc(C(=O)Nc2cc(=O)n(C)c(=O)n2C)cc1C	0.8	-1	22	-6	-8
Cc1cc(C=C2C(=O)c3ccccc3C2=O)c(C)n1-c1ccc(C(=O)O)cc1	0.9	4	7	4	-4
CCCC1CCC(C2=N/C(=C\c3ccc(OC)c(OC)c3)C(=O)O2)CC1 (stereo not given)	0.7	3	25	12	0
COCCn1c(NC(=S)NC(=O)C2CC2)cc(=O)[nH]c1=O	0.4	5	61*	1	1
Cc1ccc(C2=N/C(=C\N3CCCCC3)C(=O)O2)cc1	1	6	0	-2	3
O=C(CS(=O)(=O)c1cn(Cc2ccc(F)cc2)c2ccccc12)N1CCOCC1	0.3	-2	69*	5	-14
CC(C)(C)c1nnc(NS(=O)(=O)c2cc(Cl)ccc2Cl)s1	x	-1	x	1	0
CCOC(=O)c1c(NC(=O)C2Cc3ccccc3C(=O)O2)sc2c1CCCC2 (stereo not given)	x	1	x	0	3
O=C(CC12CC3CC(CC(C3)C1)C2)NCc1ccncc1	0.8	17*	15	-6	0
c1ccc(Cc2nnc3sc(-c4cccnc4)nn23)cc1	0.7	22*	25	0	3
COc1ccc(Cc2nnc(SCC(=O)N3CCCCC3)o2)cc1	1	17*	0	0	-11
Cc1coc2c1C(=O)C(=O)c1c-2ccc2c(C)cccc12	x	94*	x	30	-2
O=C1/C(=C/c2ccc(N3CCOCC3)o2)SC(=Nc2ccccc2)N1CCc1c[nH]c2ccccc12	0.8	18*	16	10	-3
CCOc1cc2c(C#N)c(N(CC)CC)nc(N)c2c(N)n1	x	6	x	19	11
